Activity calls are given as the source filed them. The calls are words filed in the database; no cut-off is given here.
What was measured:
Coxsackievirus B2 = test: Antiviral activity against Human coxsackievirus B2 infected in african green monkey Vero cells after 24 to 36 hrs by MTS-based CPE reduction assay; format: functional, organism-based; settings: Enterovirus B
Outline: (§1)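 Vero cells infected with the coxsackievirus B serotype in the presence of serial compound dilutions. CPE reduction read by MTS/PMS absorbance at 498 nm after 24-36 h at 37 °C. EC50 is the concentration giving 50% CPE inhibition. Mean ± standard deviation of at least three independent experiments.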

RD [1] = test: Cytotoxicity against human RD cells infected with human enterovirus 71 measured during a single replication cycle; format: cell-based
Enterovirus A71 [2] = test: Antiviral activity against Enterovirus 71 infected in human RD cells after 24 to 36 hrs by MTS-based CPE reduction assay; format: functional, organism-based; settings: Enterovirus A, RD; read-out: EC50
Outline: (§2)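 RD cells given serial compound dilutions with EV71. Incubated at 37 °C for 24-36 h until full CPE in the virus control. Viability read by MTS/PMS at 498 nm. EC50 is the concentration giving 50% inhibition of virus-induced CPE. At least three independent experiments.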

[3] = Selectivity index, ratio of CC50 for african green monkey Vero cells to EC50 for Enterovirus 71; format: toxicity, cell-based; settings: read-out: Ratio CC50/EC50
Outline: (§3)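 Selectivity index is CC50/EC50, both taken from MTS-based CPE reduction assays in the same cell line (Vero or RD).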

Coxsackievirus B4 = test: Antiviral activity against Human coxsackievirus B4 infected in african green monkey Vero cells by after 24 to 36 hrs MTS-based CPE reduction assay; format: functional, organism-based; settings: Enterovirus B; outline: as §1
Enterovirus A71 [4] = test: Induction of stabilization of Human enterovirus 71 capsid protein assessed as increase in temperature for achieving equal staining of viral genome at 5 ug/ml by SYBR green fluorescent assay
Outline: (§4)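 SYBR green I and II added at 3× with RNase inhibitor at 1 U/µL. Mixture heated 37–70 °C in 1 °C steps, 2 min each, then cooled to 36 °C for 2 min while fluorescence was read.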

RD [5] = test: Cytotoxicity against human RD cells assessed as reduction in cell viability after 24 to 36 hrs by MTS-based CPE reduction assay; format: functional
Outline: (§5)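 Noninfected Vero or RD cells exposed to serial compound dilutions under the CPE-assay conditions (37 °C, 24-36 h). Viability measured by MTS/PMS absorbance at 498 nm. CC50 is the concentration causing 50% death of noninfected cells.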

Enterovirus A71 [6] = test: Antiviral activity against Human enterovirus 71 infected in monkey African green Vero cells by MTS-based CPE reduction assay; format: functional, organism-based; settings: Enterovirus A, Vero; read-out: EC50
Outline: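 Vero cells (5 × 10^5) seeded, then given serial compound dilutions plus 100 TCID50 EV71. Incubated at 37 °C for 24-36 h until complete CPE in the virus-infected, compound-free control. Viability read by MTS/PMS at 498 nm. EC50 is the concentration inhibiting virus-induced CPE by 50%. At least three repeats.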

Coxsackievirus B3 = test: Antiviral activity against Human coxsackievirus B3 infected in african green monkey Vero cells after 24 to 36 hrs by MTS-based CPE reduction assay; format: functional, organism-based; settings: Enterovirus B; outline: as §1
Coxsackievirus B5 = test: Antiviral activity against Human coxsackievirus B5 infected in african green monkey Vero cells after 24 to 36 hrs by MTS-based CPE reduction assay; format: functional, organism-based; settings: Enterovirus B; outline: as §1
[7] = Cytotoxicity against african green monkey Vero cells assessed as reduction in cell viability after 24 to 36 hrs by MTS-based CPE reduction assay; settings: chlorocebus sabaeus; outline: as §5
Enterovirus A71 [8] = test: Antiviral activity against Human enterovirus 71 infected in human RD cells assessed as reduction in virus titer measured during single replication cycle by virus titer assay; format: functional, organism-based
Outline: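 RD cells (5 × 10^4 per well) cultured at 37 °C, 5% CO2. Next day, treated with compound at 0.00042-33.3 µg/mL in 10% FBS, 0.5% DMSO. After 2 h, infected with EV71 at MOI 1. Supernatants serially diluted 10^-1 to 10^-8 onto fresh cells. CPE scored at 72 hpi; TCID50 calculated by Reed-Muench.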

Coxsackievirus B6 = test: Antiviral activity against Human coxsackievirus B6 infected in african green monkey Vero cells after 24 to 36 hrs by MTS-based CPE reduction assay; format: functional, organism-based; settings: Enterovirus B; outline: as §1
Coxsackievirus B1 = test: Antiviral activity against Human coxsackievirus B1 infected in african green monkey Vero cells after 24 to 36 hrs by MTS-based CPE reduction assay; format: functional, organism-based; settings: Enterovirus B; outline: as §1
RD [9] = test: Inhibition of human enterovirus 71 capsid assessed as reduction in viral replication at early stages infected in human RD cells at 0.05 ug/ml; format: cell-based; settings: Enterovirus A71
Outline: (§6)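 Time-of-addition test in RD cells infected with EV71 at MOI 0.01. Compound was added at set times relative to infection (0.05 or 20 µg/mL).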

[10] = Selectivity index, ratio of CC50 for human RD cells to EC50 for Enterovirus 71; format: toxicity, cell-based; settings: read-out: Ratio CC50/EC50; outline: as §3
RD [11] = test: Inhibition of human enterovirus 71 capsid assessed as reduction in viral replication at early stages infected in human RD cells at 20 ug/ml; format: cell-based; settings: Enterovirus A71; outline: as §6
Enterovirus A71 [12] = test: Induction of stabilization of Human enterovirus 71 capsid protein assessed as increase in temperature for achieving equal staining of viral genome at 50 ug/ml by SYBR green fluorescent assay; outline: as §4
Enterovirus A71 [13] = test: Antiviral activity against Human enterovirus 71 infected in human RD cells after 24 to 36 hrs; format: functional, organism-based; settings: Enterovirus A; outline: as §2

Row | SMILES | EC50 (Coxsackievirus B2) [nM] | Activity (RD [1]) | EC50 (Enterovirus A71 [2]) [nM] | selectivity ratio [3] | EC50 (Coxsackievirus B4) [nM] | Activity (Enterovirus A71 [4]) | CC50 (RD [5]) [nM] | EC50 (Enterovirus A71 [6]) [nM] | EC50 (Coxsackievirus B3) [nM] | EC50 (Coxsackievirus B5) [nM] | CC50 [7] [nM] | Activity (Enterovirus A71 [8]) | EC50 (Coxsackievirus B6) [nM] | EC50 (Coxsackievirus B1) [nM] | inhibition (RD [9]) | selectivity ratio [10] | inhibition (RD [11]) | Activity (Enterovirus A71 [12]) | EC50 (Enterovirus A71 [13]) [nM]
1 | CN(C)c1ccc(C(=O)NNc2c(Cl)cccc2Cl)cc1 | 0.9 | Non-toxic | 30 | > 12300 | 2570 | Active | > 247000 | 20 | 950 | 2270 | > 247000 | Active | 940 | 1.3 | Active | > 8230 |  |  | 
2 | CC(C)S(=O)(=O)n1c(N)nc2ccc(/C(=N/O)c3ccccc3)cc21 [ENVIROXIME] | 150 |  | 240 | > 1490 | > 186000 |  | > 223000 | 150 | 2480 | 120 | > 223000 |  | 100 | 750 |  | > 950 |  |  | 
3 | CC(C)(C)c1ccc(C(=O)NNc2c(Br)cccc2Br)cc1 | 1570 |  | 290 | > 2350 | 6520 |  | > 188000 | 80 | 870 | 980 | > 188000 |  | 920 | 2610 |  | > 641 |  |  | 
4 | CN(C)c1ccc(C(=O)NNc2c(Br)cccc2Br)cc1 | 0.5 |  | 70 | > 6460 | 340 |  | > 194000 | 30 | 30 | 60 | > 194000 |  | 20 | 5 |  | > 2930 |  |  | 
5 | Cc1cccc(C)c1NNC(=O)c1ccc(C(C)(C)C)cc1 | 1.6 |  | 420 | 978 | 5620 |  | 188000 | 170 | 90 | 3190 | 166000 |  | 560 | 1.6 |  | 454 |  |  | 
6 | Cc1cc(CCCCCCCOc2ccc(C3=NCCO3)cc2)on1 [DISOXARIL] |  |  | 15300 | 7.6 |  |  | 167000 | 19500 |  |  | 148000 |  |  |  |  | 10.9 | Active | Active | 
7 | O=C(c1cccs1)N(Cc1ccc(Br)cc1)c1ccc(F)cc1 |  |  |  |  |  |  |  |  |  |  |  |  |  |  |  |  |  |  | 1420

Reference: ChEMBL document CHEMBL3779764, “Identification and Structure-Activity Relationships of Diarylhydrazides as Novel Potent and Selective Human Enterovirus Inhibitors” (J Med Chem, 2016)
